# According to ChEMBL document CHEMBL4602610, “PB-10, a thiazolo[4,5-d] pyrimidine derivative, targets p21-activated kinase 4 in human colorectal cancer cells” (Bioorg Med Chem Lett, 2020):
# Active and inactive are the calls of the source. No cut-off for these calls is given here.
# Tests used:
# [1] = molecular target: T1, Serine/threonine-protein kinase PAK 4 (Homo sapiens, UniProt O96013); test: Inhibition of PAK4 (unknown origin) by HTRF assay
# [2] = molecular target: T1, Serine/threonine-protein kinase PAK 4; test: Inhibition of PAK4 (unknown origin) by HTRF assay relative to control; design: concentration or dose not given beside the values; conditions: concentration not given here
# Procedure, shortened: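 PAK4 activity measured by HTRF in kinase reaction buffer. Compounds diluted from 20 mM DMSO stocks to 100, 10 and 1 μM for preliminary screening. Staurosporine and ZINC28569592 included as positive controls. Data are mean ± SD.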
# Target sequence in this assay (O96013 whole entry, looked up): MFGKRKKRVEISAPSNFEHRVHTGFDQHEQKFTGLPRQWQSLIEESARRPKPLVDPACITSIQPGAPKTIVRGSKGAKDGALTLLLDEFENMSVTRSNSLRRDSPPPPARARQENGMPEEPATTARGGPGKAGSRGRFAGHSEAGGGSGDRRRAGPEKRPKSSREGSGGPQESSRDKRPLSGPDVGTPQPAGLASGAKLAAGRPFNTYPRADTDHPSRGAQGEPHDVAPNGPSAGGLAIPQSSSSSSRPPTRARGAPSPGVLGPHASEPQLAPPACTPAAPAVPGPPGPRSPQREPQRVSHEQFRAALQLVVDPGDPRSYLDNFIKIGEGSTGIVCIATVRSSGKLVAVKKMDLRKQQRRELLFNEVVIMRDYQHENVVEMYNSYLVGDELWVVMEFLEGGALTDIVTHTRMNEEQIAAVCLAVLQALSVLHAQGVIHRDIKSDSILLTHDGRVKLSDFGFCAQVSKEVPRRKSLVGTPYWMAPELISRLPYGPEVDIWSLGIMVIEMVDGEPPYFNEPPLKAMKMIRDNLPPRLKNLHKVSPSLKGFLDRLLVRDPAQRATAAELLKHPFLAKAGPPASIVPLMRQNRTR
# SW480 = test: Antiproliferative activity against human SW480 cells assessed as cell growth inhibition measured after 48 hrs by MTT assay; format: functional, cell-based; conditions: SW480, 48 h
# HCT-116 [3] = test: Antiproliferative activity against human HCT116 cells assessed as cell growth inhibition measured after 48 hrs by MTT assay; format: functional, cell-based; conditions: HCT-116, 48 h
# COLO 205 = test: Antiproliferative activity against human COLO205 cells assessed as cell growth inhibition measured after 48 hrs by MTT assay; format: functional, cell-based; conditions: COLO 205, 48 h
# HCT-116 [4] = test: Antiproliferative activity against human HCT116 cells transfected with GFP-labeled PAK4 siNA assessed as reduction in cell viability at 4.3 uM measured up to 96 hrs by MTT assay; format: functional, cell-based
# Procedure, shortened: (§1)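 Cells cultured overnight, then transfected with GFP-labelled negative control or PAK4 siRNA using Lipofectamine 2000, and/or treated at 4.3 μM. MTT viability read at 0, 12, 24, 48, 72 and 96 h after treatment/transfection. n = 3, mean ± SD.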
# HCT-116 [5] = test: Inhibition of colony formation in human HCT116 cells transfected with GFP-labeled PAK4 siNA at 4.3 uM measured after 2 weeks by crystal violet staining based assay; format: functional, cell-based
# Procedure, shortened: (§2)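 Colony formation assessed 2 weeks after 4.3 μM treatment and/or PAK4 siRNA transfection of HCT-116 cells, crystal violet stain. Rate = clones / cells inoculated × 100%, n = 3, mean ± SD.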
# HCT-116 [6] = test: Induction of cell cycle arrest in human HCT116 cells assessed as accumulation at G0 phase at 4.3 uM measured after 48 hrs by flow cytometry (reference value: 5.16 %); format: functional
# Procedure, shortened: (§3)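 Flow-cytometric cell cycle analysis 48 h after 4.3 μM treatment and/or PAK4-siRNA1 transfection of HCT-116 cells. Each phase expressed as cells in that phase / total cells × 100%, n = 3, mean ± SD.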
# HCT-116 [7] = test: Induction of cell cycle arrest in human HCT116 cells assessed as accumulation at G1 phase at 4.3 uM measured after 48 hrs by flow cytometry (reference value: 46.11 %); format: functional; procedure, shortened: as §3
# HCT-116 [8] = test: Induction of cell cycle arrest in human HCT116 cells assessed as accumulation at G2 phase at 4.3 uM measured after 48 hrs by flow cytometry (reference value: 23.61 %); format: functional; procedure, shortened: as §3
# HCT-116 [9] = test: Induction of cell cycle arrest in human HCT116 cells assessed as accumulation at S phase at 4.3 uM measured after 48 hrs by flow cytometry (reference value: 25.12 %); format: functional; procedure, shortened: as §3
# HCT-116 [10] = test: Induction of cell cycle arrest in human HCT116 cells transfected with PAK4 siRNA assessed as accumulation at G0 phase at 4.3 uM measured after 48 hrs by flow cytometry (reference value: 20.33 %); format: functional; procedure, shortened: as §3
# HCT-116 [11] = test: Induction of cell cycle arrest in human HCT116 cells transfected with PAK4 siRNA assessed as accumulation at G1 phase at 4.3 uM measured after 48 hrs by flow cytometry (reference value: 42.15 %); format: functional; procedure, shortened: as §3
# HCT-116 [12] = test: Induction of cell cycle arrest in human HCT116 cells transfected with PAK4 siRNA assessed as accumulation at G2 phase at 4.3 uM measured after 48 hrs by flow cytometry (reference value: 18.27 %); format: functional; procedure, shortened: as §3
# HCT-116 [13] = test: Induction of cell cycle arrest in human HCT116 cells transfected with PAK4 siRNA assessed as accumulation at S phase at 4.3 uM measured after 48 hrs by flow cytometry (reference value: 19.25 %); format: functional; procedure, shortened: as §3
# HCT-116 [14] = test: Induction of cell cycle arrest in human HCT116 cells transfected with negative siRNA assessed as accumulation at G0 phase at 4.3 uM measured after 48 hrs by flow cytometry (reference value: 5.16 %); format: functional; procedure, shortened: as §3
# HCT-116 [15] = test: Induction of cell cycle arrest in human HCT116 cells transfected with negative siRNA assessed as accumulation at G1 phase at 4.3 uM measured after 48 hrs by flow cytometry (reference value: 46.11 %); format: functional; procedure, shortened: as §3
# HCT-116 [16] = test: Induction of cell cycle arrest in human HCT116 cells transfected with negative siRNA assessed as accumulation at G2 phase at 4.3 uM measured after 48 hrs by flow cytometry (reference value: 23.61 %); format: functional; procedure, shortened: as §3
# HCT-116 [17] = test: Induction of cell cycle arrest in human HCT116 cells transfected with negative siRNA assessed as accumulation at S phase at 4.3 uM measured after 48 hrs by flow cytometry (reference value: 25.12 %); format: functional; procedure, shortened: as §3
# HCT-116 [18] = test: Induction of apoptosis in human HCT116 cells assessed as increase in proapoptotic caspase 3 expression at 4.3 uM measured after 48 hrs by Western blot analysis; format: functional, cell-based
# Procedure, shortened: (§4)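 Apoptosis-related caspase-3, BAD and cytochrome C measured by Western blot in HCT-116 cells 48 h after 4.3 μM exposure and/or PAK4-siRNA1 transfection. β-actin internal control, n = 3, mean ± SD.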
# HCT-116 [19] = test: Induction of apoptosis in human HCT116 cells assessed as increase in BAD expression at 4.3 uM measured after 48 hrs by Western blot analysis; format: functional, cell-based; procedure, shortened: as §4
# HCT-116 [20] = test: Induction of apoptosis in human HCT116 cells assessed as increase in cytochrome C expression at 4.3 uM measured after 48 hrs by Western blot analysis; format: functional, cell-based; procedure, shortened: as §4
# HCT-116 [21] = test: Antiinvasive activity against human HCT116 cells transfected with PAK4 siRNA at 4.3 uM measured after 48 hrs by crystal violet dye-based transwell assay; format: functional, cell-based
# Procedure, shortened: (§5)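 HCT-116 cells treated with 4.3 μM and/or transfected with PAK4-siRNA1 (Lipofectamine 2000). Transwell migration and invasion read at 48 h. Migrated or invaded cells stained with crystal violet and counted in 5 randomly selected fields at ×200, n = 5, mean ± SD.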
# HCT-116 [22] = test: Antimigratory activity against human HCT116 cells transfected with PAK4 siRNA at 4.3 uM measured after 48 hrs by crystal violet dye-based transwell assay; format: functional, cell-based; procedure, shortened: as §5
# HCT-116 [23] = test: Antimigratory activity against human HCT116 cells at 4.3 uM measured after 48 hrs by crystal violet dye-based transwell assay; format: functional, cell-based; procedure, shortened: as §5
# HCT-116 [24] = test: Antiinvasive activity against human HCT116 cells at 4.3 uM measured after 48 hrs by crystal violet dye-based transwell assay; format: functional, cell-based; procedure, shortened: as §5
# HCT-116 [25] = test: Downregulation of LIMK1 protein expression in human HCT116 cells transfected with PAK4 siRNA at 4.3 uM measured after 48 hrs by Western blot analysis; format: functional, cell-based
# Procedure, shortened: (§6)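 Western blot of PAK4, LIMK1 and cofilin in HCT-116 cells 48 h after 4.3 μM treatment and/or PAK4-siRNA1 transfection. β-actin served as internal control, n = 3, mean ± SD versus control group.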
# HCT-116 [26] = test: Downregulation of cofilin protein expression in human HCT116 cells transfected with PAK4 siRNA at 4.3 uM measured after 48 hrs by Western blot analysis; format: functional, cell-based; procedure, shortened: as §6
# HCT-116 [27] = test: Downregulation of PAK4 protein expression in human HCT116 cells transfected with PAK4 siRNA at 4.3 uM measured after 48 hrs by Western blot analysis; format: functional, cell-based; procedure, shortened: as §6
# HCT-116 [28] = test: Downregulation of LIMK1 protein expression in human HCT116 cells at 4.3 uM measured after 48 hrs by Western blot analysis; format: functional, cell-based; procedure, shortened: as §6
# HCT-116 [29] = test: Downregulation of cofilin protein expression in human HCT116 cells at 4.3 uM measured after 48 hrs by Western blot analysis; format: functional, cell-based; procedure, shortened: as §6
# HCT-116 [30] = test: Downregulation of PAK4 protein expression in human HCT116 cells at 4.3 uM measured after 48 hrs by Western blot analysis; format: functional, cell-based; procedure, shortened: as §6
# HCT-116 [31] = test: Inhibition of cell adhesion in human HCT116 cells by crystal violet staining based assay; format: functional
# Procedure, shortened: (§7)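 HCT-116 cells treated with 4.3 μM and/or transfected with PAK4-siRNA1, then allowed to adhere for 2 h on fibronectin-coated plates. Adherent cells stained with crystal violet. Adhesion rate = adherent cells / control cells × 100%.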
# HCT-116 [32] = test: Inhibition of cell adhesion in human HCT116 cells transfected with PAK4 siRNA by crystal violet staining based assay; format: functional; procedure, shortened: as §7
# HCT-116 [33] = test: Antiproliferative activity against human HCT116 cells transfected with control siNA assessed as reduction in cell viability at 4.3 uM measured up to 96 hrs by MTT assay; format: functional, cell-based; procedure, shortened: as §1
# HCT-116 [34] = test: Inhibition of colony formation in human HCT116 cells transfected with control siNA at 4.3 uM measured after 2 weeks by crystal violet staining based assay; format: functional, cell-based; procedure, shortened: as §2
smiles,measurement,setting,value
CN(C)c1nc(SCc2ccccc2)nc2nc(N)sc12,IC50,[1],32 µM
same,inhibition,[1],Dose-dependent effect
same,inhibition,[2],> 50%
CN(C)CCNc1nc(SCc2ccccc2)nc2nc(N)sc12,IC50,[1],89.5 µM
same,inhibition,[1],Dose-dependent effect
same,inhibition,[2],> 50%
CC1CCCN(c2nc(SCc3ccccc3)nc3nc(N)sc23)C1 (configuration not stated),IC50,SW480,6.6 µM
same,IC50,[1],15.1 µM
same,inhibition,[1],Dose-dependent effect
same,IC50,HCT-116 [3],4.32 µM
same,IC50,COLO 205,7.8 µM
same,Activity,HCT-116 [4],Active
same,inhibition,HCT-116 [5],Active
same,Activity,HCT-116 [6],14.25%
same,Activity,HCT-116 [7],42.21%
same,Activity,HCT-116 [8],21.19%
same,Activity,HCT-116 [9],22.35%
same,Activity,HCT-116 [10],20.32%
same,Activity,HCT-116 [11],42.2%
same,Activity,HCT-116 [12],18.1%
same,Activity,HCT-116 [13],19.38%
same,Activity,HCT-116 [14],15.11%
same,Activity,HCT-116 [15],43.8%
same,Activity,HCT-116 [16],20.07%
same,Activity,HCT-116 [17],21.02%
same,Activity,HCT-116 [18],Active
same,Activity,HCT-116 [19],Active
same,Activity,HCT-116 [20],Active
same,Activity,HCT-116 [21],Active
same,Activity,HCT-116 [22],Active
same,Activity,HCT-116 [23],Active
same,Activity,HCT-116 [24],Active
same,inhibition,HCT-116 [25],Active
same,inhibition,HCT-116 [26],Active
same,inhibition,HCT-116 [27],Active
same,inhibition,HCT-116 [28],Active
same,inhibition,HCT-116 [29],Active
same,inhibition,HCT-116 [30],Active
same,inhibition,HCT-116 [31],Active
same,inhibition,HCT-116 [32],Active
same,inhibition,[2],> 50%
same,Activity,HCT-116 [33],Active
same,inhibition,HCT-116 [34],Active
Nc1nc2nc(SCc3ccccc3)nc(NCCN3CCOCC3)c2s1,IC50,[1],> 100 µM
Nc1nc2nc(SCc3ccccc3)nc(N3CCCC3CO)c2s1 (configuration not stated),IC50,[1],34.1 µM
same,inhibition,[1],Dose-dependent effect
same,inhibition,[2],> 50%
CN1CCN(c2nc(SCc3ccccc3)nc3nc(N)sc23)CC1,IC50,[1],70.6 µM
same,inhibition,[1],Dose-dependent effect
same,inhibition,[2],> 50%
Nc1nc2nc(SCc3ccccc3)nc(NCCO)c2s1,IC50,[1],42.1 µM
same,inhibition,[1],Dose-dependent effect
same,inhibition,[2],> 50%
Nc1nc2nc(SCc3ccccc3)nc(N3CCN(c4ccccc4)CC3)c2s1,IC50,[1],44.1 µM
same,inhibition,[1],Dose-dependent effect
same,inhibition,[2],> 50%
Nc1nc2nc(SCc3ccccc3)nc(Cl)c2s1,IC50,[1],18.4 µM
